# Only some compounds are listed: those with a hit (about 2.6% of all), similar ones and a draw of the others.
# RAD54 inh: inhibitors of human RAD54 branch migration. 0.14% of 360,000 active. inhibition, % at 10.4 µM. RAD54 Holliday junction branch migration, FAM/BHQ fluorescence. Q92698;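 active means mean normalized replicate activity at least 40 and at least half of replicates scoring 40 or more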;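 further: 0% = median of neutral control wells and 100% = median of positive control wells; inhibitors cause a drop in the FAM fluorescence signal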
# MLL AF4-AF9 inh: blocks AF4 peptide binding to human AF9 | P42568 | AlphaScreen, biotin-AF4 peptide binding to FLAG-AF9 | inhibition, % at 10 µM | 0.47% of 350,000 active | AID 651704;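 active means every replicate reaching a set inhibition limit, whatever the replicate mean, cut at about 25% in these data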;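 further: 0% = plate neutral control median and 100% = total signal loss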
# INS-1E GSIS act: primary screen for activators of insulin secretion dependent on glucose, INS-1E cells, GLuc reporter luminescence; INS-1E GLuc reporter insulin secretion, 2-3 h; 0.61% of 370,000 active; activation, % at 16.6 µM;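 active means lowest replicate activation of at least 40%, so every replicate reaches that level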;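 further: 0% = median of neutral control wells and 100% = median of IBMX positive control wells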
# E-selectin induc: E-selectin induction on HUVECs | activation, % at 7.58 µM | HUVEC E-selectin immunofluorescence imaging; normalized: neutral wells 0, TNF-alpha wells 100 | 0.37% of 260,000 active;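 active means mean E-selectin-positive cell signal at least 10% of the positive control, reached in at least 60% of replicates, without over 20% cell loss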
# Target sequence (P16581 whole entry, looked up): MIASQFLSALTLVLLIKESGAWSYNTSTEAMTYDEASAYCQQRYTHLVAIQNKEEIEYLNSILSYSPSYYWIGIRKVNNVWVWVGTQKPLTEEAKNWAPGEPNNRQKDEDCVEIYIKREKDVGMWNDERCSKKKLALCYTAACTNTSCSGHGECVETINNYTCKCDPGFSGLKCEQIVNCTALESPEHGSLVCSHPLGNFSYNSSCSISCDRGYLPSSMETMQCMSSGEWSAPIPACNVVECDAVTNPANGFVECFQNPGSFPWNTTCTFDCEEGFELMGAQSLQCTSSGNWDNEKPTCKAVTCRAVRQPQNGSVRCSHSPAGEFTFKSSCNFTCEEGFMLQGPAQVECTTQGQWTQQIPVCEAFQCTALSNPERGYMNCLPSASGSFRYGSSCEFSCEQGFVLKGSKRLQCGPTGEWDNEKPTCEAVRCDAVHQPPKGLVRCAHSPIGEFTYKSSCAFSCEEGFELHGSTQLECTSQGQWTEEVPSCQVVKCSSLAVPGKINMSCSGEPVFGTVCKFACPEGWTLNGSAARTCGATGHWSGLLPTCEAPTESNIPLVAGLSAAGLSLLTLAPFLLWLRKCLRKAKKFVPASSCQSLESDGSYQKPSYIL
#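 Read-out basis: % PE-positive cells; Test system: HUVEC primary endothelial cells; Technique: immunofluorescence imaging; Dosing: single-point compound dose.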
# Ecoli rRNA inh: selective bacterial rRNA inhibition in E. coli; GFP signal change (wild-type ribosome), % (no concentration beside the values); E. coli WT GFP vs humanized-ribosome RFP mutants, fluorescence, 24 h; stronger effect = lower value; DMSO median 0, no signal -100; 1.6% of 350,000 active;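 active means significant combined selectivity score with lowered wild-type GFP, culture density cut under 30%, mutant RFP and density less affected; inactive means any of these conditions unmet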
# RAD52 anneal inh: blocks human RAD52 DNA annealing; recombinant RAD52 DNA annealing, FRET fluorescence; inhibition, % at 18.7 µM; 0.46% of 360,000 active; AID 651710;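 active means every replicate showing at least 50% inhibition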
# Numbers without * were called inactive; . = no result given; ! = repeats disagree.
SMILES,RAD54 inh,MLL AF4-AF9 inh,INS-1E GSIS act,E-selectin induc,Ecoli rRNA inh,RAD52 anneal inh
Cc1ccc(/C=C/C(=O)O)cc1S(=O)(=O)N1CCc2ccccc21,-4.2,1.2,5.0,-0.4,-32.4*,-1.3
COc1ccc(NC(=O)N[C@H]2CC[C@@H](CCNS(=O)(=O)c3ccccc3F)O[C@H]2CO)cc1,-1.1,3.5,1.6,0.0,-5.7,-13.0
C[C@H](CO)N1C[C@H](C)[C@H](CN(C)C(=O)Nc2ccc3c(c2)OCO3)Oc2ccc(NC(=O)CCCCCC(=O)Nc3ccccc3N)cc2CC1=O,-2.3,-0.2,6.4,391.7*,3.7,-12.2
COc1ccc(S(=O)(=O)N(C)C[C@H]2Oc3ccc(NC(=O)CCCCCC(=O)Nc4ccccc4N)cc3C(=O)N([C@H](C)CO)C[C@H]2C)cc1,-1.9,-2.2,17.6,0.0,-1.8,-5.8
COc1ccc(NC(=S)N2CCN(C/C=C/c3ccccc3)CC2)cc1,.,4.5,-10.8,.,-17.9,-7.7
C[n+]1ccc(C(=O)N/N=C/c2ccco2)cc1,-4.6,-1.5,4.9,139.4*,9.6,-8.8
Cc1cccc(C)c1NC(=O)C1C(c2ccc3c(c2)OCO3)=Nc2ccccc2N1C(=O)c1ccccn1 (centres undefined),.,5.6,9.3,119.4*,4.5,-14.9
COCC(=O)Nc1ccc2c(c1)C(=O)N(C)[C@H]1CC[C@H](CC(=O)Nc3ccc(F)cc3)O[C@@H]1CO2,-4.7,-4.2,8.5,-0.1,0.4,2.6
COCCNC(=O)C[C@H]1CC[C@H]2[C@@H](COC[C@@H](O)CN2C(=O)Nc2ccccc2OC)O1,-1.0,-6.6,0.7,-0.2,1.0,-11.0
CN(C)CCN(C(=O)c1ccc(C(=O)c2ccccc2)cc1)c1nc2cc3c(cc2s1)OCO3,4.7,4.8,-43.3,-2.2,-8.1,-5.6
Cc1noc(C)c1NC(=O)Nc1ccc2c(c1)CC(=O)N([C@@H](C)CO)C[C@@H](C)[C@H](CN(C)S(=O)(=O)c1cn(C)cn1)O2,0.5,.,18.5,0.1,2.7,.
O=C(Nc1cccc(Cl)c1)Nc1nc(-c2ccccc2)cs1,.,-6.5,-4.6,-0.3,-34.0,-8.3
CCCCCCSc1ccc([C@@H]2[C@H]3C(=O)N(CC)C(=O)[C@H]3[C@]3(C(=O)OC)CCCCN23)cc1OC,-14.6,47.5*,.,-0.3,7.1,-195.0
CC(C)=NNc1nc(-c2ccc([N+](=O)[O-])cc2)cs1,.,-1.2,-6.9,0.0,-34.5*,2.7
Fc1cccc(CN2C[C@@H]3N[C@H](C2)C3c2ccc(/C=C/c3ccccc3)cc2)c1 (some centres undefined),.,.,471.3*!,-0.3,-55.2,.
O=C(CCN1CCCCC1)NCC[C@H]1CC[C@@H](NS(=O)(=O)c2cccc(F)c2)[C@@H](CO)O1,-1.6,-0.9,3.4,-0.2,-0.7,10.5
CCCN1C(=O)c2ccc(C(=O)Nc3ccccc3C(=O)O)cc2C1=O,-26.9,-1.7,-0.3,0.1,-21.2*,-6.8
O=C(C[n+]1ccc(/C=C/c2ccccc2)cc1)c1ccc2c(c1)OCCO2,25.8,17.4,-23.2,-0.1,-9.7,76.2*
C[C@@H]1CN([C@H](C)CO)C(=O)c2c(c3ccccc3n2C)-c2ccccc2CO[C@@H]1CN(C)C(=O)[C@H](Cc1ccccc1)N(C)C,1.0,7.4,15.6,0.2,2.6,51.1*
CC(C)NC(=O)Nc1ccc2c(c1)C(=O)N([C@@H](C)CO)C[C@@H](C)[C@@H](CN(C)Cc1ccc(C(=O)O)cc1)OCCCC[C@@H](C)O2,8.1,0.0,34.8,-0.2,6.5,-8.1
CCC(=O)N(C)C[C@H]1Oc2ncc(-c3ccccc3F)cc2C(=O)N([C@H](C)CO)C[C@H]1C,9.5,-1.1,4.5,0.2,1.9,7.2
COc1ccc(NC(=O)Nc2ccc3c(c2)CC(=O)N([C@H](C)CO)C[C@H](C)[C@@H](CN(C)Cc2ccc(Oc4ccccc4)cc2)O3)cc1,-1.2,3.0,16.1,12.1,0.9,67.0*
Cc1ccc(SCc2cn3c(C)csc3n2)cc1,-6.7,4.5,-40.0,.,-51.1*,-6.8
N#Cc1c(N)nc2c(c1N)CC(=O)N2c1ccc(Cl)cc1,11.8,-1.0,8.0,.,-31.1*,10.2
CN(C)CC#Cc1ccc([C@H]2[C@@H](CO)N3CCCCN(C(=O)CN(C)C)C[C@H]23)cc1,13.4,2.0,10.8,1.1,1.7,87.0*
SMILES,RAD54 inh,MLL AF4-AF9 inh,INS-1E GSIS act,E-selectin induc,Ecoli rRNA inh,RAD52 anneal inh
COc1ccc(NC(=O)N2[C@@H]3CNC[C@H]2C3c2ccc(-c3ccc(OC)cc3)cc2)cc1 (some centres undefined),.,2.7,-7.0,0.3,4.4,2.3
CCOC(=O)Cc1n[nH]c(=O)c2ccccc12,-1.5,-2.8,4.9,.,20.7,-26.4
CCOc1cc(CNc2cccc3[nH]c(C)nc23)ccc1OC,-10.8,30.3*,27.4,0.0,9.2,5.6
Cc1cc(Cl)nc(-n2nc(C)cc2C)n1,-15.3,1.9,-4.1,1.0,-32.4*,-14.7
O=c1cc(-c2ccc(O)cc2)oc2c1ccc1ccccc12,.,0.0,19.2,-0.4,3.7,-9.4
C[C@H](CO)N1C[C@H](C)[C@@H](CN(C)Cc2ccc(Oc3ccccc3)cc2)Oc2ccc(N(C)C)cc2CC1=O,-20.5,71.7*,-16.4,0.1,-60.0,10.1
C[C@@H]1CCCCO[C@@H](CN(C)C(=O)Nc2ccc3c(c2)OCO3)[C@H](C)CN([C@@H](C)CO)C(=O)c2cc(NC(=O)Nc3ccc(C(F)(F)F)cc3)ccc2O1,-7.6,-2.0,15.5,4.3,-0.9,-0.8
O=C(CSc1nc2ccc(Cl)cc2[nH]1)NCCc1ccccc1,.,-0.7,.,-0.3,-9.2,-20.2
C[C@H](CO)N1C[C@H](C)[C@@H](CN(C)C(=O)C2CCCCC2)Oc2cc(C#CC3CC3)ccc2S1(=O)=O,.,.,-20.9,-0.2,-4.7,.
Cc1ccc(S(=O)(=O)N2CCN(Cc3cccc(F)c3)CC2)cc1,-14.2,-7.1,9.6,0.5,-27.7*,1.7
C[C@@H]1CN([C@@H](C)CO)C(=O)c2cccc(NS(C)(=O)=O)c2O[C@H]1CN(C)Cc1ccc(Oc2ccccc2)cc1,1.7,2.2,6.5,17.7,1.0,5.4
Cc1cc(C)c2nc(NNC(=O)c3ccc(S(=O)(=O)N4CCc5ccccc5C4)cc3)sc2c1,16.3,5.3,.,0.0,-1.8,0.8
CO[C@H]1CN(C)C(=O)c2cc(NS(C)(=O)=O)ccc2OC[C@H](C)N(Cc2cccnc2)C[C@@H]1C,.,.,4.4,-0.1,1.9,.
Nc1ccc(C(=O)N/N=C/c2sc(N3CCOCC3)nc2-c2ccccc2)cc1,-10.7,-4.2,11.4,0.0,-8.2,-12.5
C[C@H](NC(=O)C[C@@H]1C=C[C@@H](NC(=O)Cc2ccccn2)[C@@H](CO)O1)c1ccccc1,0.6,-0.6,17.4,0.3,0.8,-10.2
CCn1c(CNC(=O)c2cccs2)n[nH]c1=S,-1.4,25.3*,8.4,.,6.9,-15.3
Fc1cccc(CCN2CCNC[C@@H]2Cc2ccccc2)c1,-8.5,6.7,.,0.0,4.3,-5.5
CCOc1cccc2sc(=NC(=O)c3ccco3)n(CC(=O)OC)c12,.,-5.4,-22.7,.,3.9,-12.9

# Source: PubChem
